Experimental data: ChEMBL document CHEMBL4041530, “Development of spiroguanidine-derived α7 neuronal nicotinic receptor partial agonists” (Bioorg Med Chem Lett, 2017)

Target: Neuronal acetylcholine receptor subunit alpha-7 (Rattus norvegicus) (UniProt Q05941)
Experiment: Agonist activity at rat alpha7 nAChR expressed in HEK293 cells co-expressing human RIC-3 assessed as maximum peak current at 10 uM at holding potential of -90 mV by whole-cell voltage clamp electrophysiology method relative to acetylcholine
Type: cell-based
Procedure, shortened: (§1)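 Concentration-response patch-clamp electrophysiology in HEK-293 cells expressing rat α7 nAChR. EC50 is taken from response area. Efficacy is given as Ymax from both area and peak response.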

Neuronal acetylcholine receptor subunit alpha-7 (Rattus norvegicus), sequence (Q05941 whole entry): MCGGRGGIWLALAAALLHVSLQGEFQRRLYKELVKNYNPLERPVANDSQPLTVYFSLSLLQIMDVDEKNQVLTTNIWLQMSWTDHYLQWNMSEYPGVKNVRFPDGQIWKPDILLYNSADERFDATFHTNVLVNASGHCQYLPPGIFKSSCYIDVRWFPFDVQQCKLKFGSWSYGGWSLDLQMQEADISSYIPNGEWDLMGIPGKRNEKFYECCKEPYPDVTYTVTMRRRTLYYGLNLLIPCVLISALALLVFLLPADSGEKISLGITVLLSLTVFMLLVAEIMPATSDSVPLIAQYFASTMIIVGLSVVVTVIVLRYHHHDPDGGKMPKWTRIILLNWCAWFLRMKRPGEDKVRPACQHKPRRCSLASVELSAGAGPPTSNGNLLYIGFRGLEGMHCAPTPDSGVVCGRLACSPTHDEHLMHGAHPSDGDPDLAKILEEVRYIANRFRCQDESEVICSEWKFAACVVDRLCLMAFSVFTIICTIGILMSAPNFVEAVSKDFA

Q: How did the Emax turn out when CN1C(Nc2nc3ccccc3s2)=NCC12CN1CCC2CC1 (stereo not drawn) was run?
A: 25%

Q: Which Emax does the source give for Clc1cnc(NC2=NCC3(CN4CCC3CC4)N2)nc1 (racemic) here?
A: 11%

Q: Cc1ccc2nc(NC3=NCC4(CN5CCC4CC5)N3)oc2c1 (racemic) was tested. Which Emax did it give?
A: 16%

Target: Neuronal acetylcholine receptor subunit alpha-7 (Rattus norvegicus, UniProt Q05941)
Experiment: Agonist activity at rat alpha7 nAChR expressed in HEK293 cells co-expressing human RIC-3 assessed as area under current curve at holding potential of -90 mV by whole-cell voltage clamp electrophysiology method
Type: cell-based
Procedure, shortened: as §1

Neuronal acetylcholine receptor subunit alpha-7 (Rattus norvegicus, UniProt Q05941), sequence (Q05941 whole entry): as above

Q: Which EC50 does the source give for CN1C(Nc2nc3ccccc3s2)=NCC12CN1CCC2CC1 (stereo not drawn) here?
A: 1.2 µM

Q: With Clc1cnc(NC2=NCC3(CN4CCC3CC4)N2)nc1 (racemic) as the compound, how does the EC50 read?
A: 1.1 µM

Q: For Cc1ccc2nc(NC3=NCC4(CN5CCC4CC5)N3)oc2c1 (racemic), which EC50 is on record?
A: 0.5 µM

Target: Neuronal acetylcholine receptor subunit alpha-7 (Homo sapiens, UniProt P36544)
Experiment: Agonist activity at alpha7 nAChR (unknown origin) expressed in HEK293 cells assessed as increase in calcium influx by Fluo-4-AM dye based FLIPR assay
Type: cell-based
Procedure, shortened: (§2)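 Ca2+-based fluorescence imaging plate reader screen, run as two assays: α7 nAChR agonism and 5-HT3A receptor antagonism. Number of determinations recorded per value.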

Neuronal acetylcholine receptor subunit alpha-7 (Homo sapiens, UniProt P36544), sequence (P36544 whole entry): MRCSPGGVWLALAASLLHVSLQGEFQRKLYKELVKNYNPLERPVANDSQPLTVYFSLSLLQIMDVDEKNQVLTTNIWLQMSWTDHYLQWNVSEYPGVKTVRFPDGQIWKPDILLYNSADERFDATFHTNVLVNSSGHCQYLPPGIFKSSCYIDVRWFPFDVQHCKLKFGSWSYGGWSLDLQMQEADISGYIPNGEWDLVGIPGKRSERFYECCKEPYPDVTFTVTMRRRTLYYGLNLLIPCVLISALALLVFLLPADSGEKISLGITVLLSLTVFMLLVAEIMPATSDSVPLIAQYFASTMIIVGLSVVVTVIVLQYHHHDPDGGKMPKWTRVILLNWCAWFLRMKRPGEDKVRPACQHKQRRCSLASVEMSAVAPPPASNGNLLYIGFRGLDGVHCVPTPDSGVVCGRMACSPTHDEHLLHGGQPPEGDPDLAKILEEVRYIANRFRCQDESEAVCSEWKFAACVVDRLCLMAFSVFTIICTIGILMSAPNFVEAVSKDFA

Q: With CN1C(Nc2nc3ccccc3s2)=NCC12CN1CCC2CC1 (stereo not drawn) as the compound, how does the EC50 read?
A: 0.17 µM

Q: For Clc1cnc(NC2=NCC3(CN4CCC3CC4)N2)nc1 (racemic), which EC50 is on record?
A: 0.29 µM

Q: How did the EC50 turn out when Cc1ccc2nc(NC3=NCC4(CN5CCC4CC5)N3)oc2c1 (racemic) was run?
A: 0.035 µM

Target: Neuronal acetylcholine receptor subunit alpha-7 (Rattus norvegicus) (UniProt Q05941)
Experiment: Agonist activity at rat alpha7 nAChR expressed in HEK293 cells co-expressing human RIC-3 assessed as area under current curve at 10 uM at holding potential of -90 mV by whole-cell voltage clamp electrophysiology method relative to acetylcholine
Type: cell-based
Procedure, shortened: as §1

Q: How did the Emax turn out when CN1C(Nc2nc3ccccc3s2)=NCC12CN1CCC2CC1 (stereo not drawn) was run?
A: 67%

Q: Which Emax does the source give for Clc1cnc(NC2=NCC3(CN4CCC3CC4)N2)nc1 (racemic) here?
A: 44%

Q: For Cc1ccc2nc(NC3=NCC4(CN5CCC4CC5)N3)oc2c1 (racemic), which Emax is on record?
A: 58%

Target: T1, 5-hydroxytryptamine receptor 3A (Homo sapiens, UniProt P46098)
T1 sequence (P46098 whole entry): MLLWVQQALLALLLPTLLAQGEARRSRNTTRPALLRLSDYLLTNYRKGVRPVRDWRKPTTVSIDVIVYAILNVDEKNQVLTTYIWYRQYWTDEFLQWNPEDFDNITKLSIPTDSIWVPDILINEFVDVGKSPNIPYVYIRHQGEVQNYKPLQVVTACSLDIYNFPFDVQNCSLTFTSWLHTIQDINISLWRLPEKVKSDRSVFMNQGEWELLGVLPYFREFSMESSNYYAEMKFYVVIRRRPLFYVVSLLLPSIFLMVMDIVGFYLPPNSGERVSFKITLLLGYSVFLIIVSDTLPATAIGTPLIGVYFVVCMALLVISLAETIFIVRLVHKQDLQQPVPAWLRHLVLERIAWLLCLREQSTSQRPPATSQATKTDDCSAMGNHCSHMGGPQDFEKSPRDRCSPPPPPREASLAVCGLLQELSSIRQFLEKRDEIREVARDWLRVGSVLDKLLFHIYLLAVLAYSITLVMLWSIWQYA
Experiment: Antagonist activity at 5-HT3A receptor (unknown origin) assessed as decrease in calcium influx by Fluo-4-AM dye based FLIPR assay
Procedure, shortened: as §2

Q: Which IC50 does the source give for CN1C(Nc2nc3ccccc3s2)=NCC12CN1CCC2CC1 (stereo not drawn) here?
A: 0.043 µM

Q: How did the IC50 turn out when Clc1cnc(NC2=NCC3(CN4CCC3CC4)N2)nc1 (racemic) was run?
A: 0.62 µM

Q: Which IC50 does the source give for Cc1ccc2nc(NC3=NCC4(CN5CCC4CC5)N3)oc2c1 (racemic) here?
A: 7.4 µM

Organism: Homo sapiens
Experiment: Selectivity ratio of IC50 for 5-HT3A receptor (unknown origin) to EC50 for alpha7 nAChR (unknown origin) expressed in HEK293 cells
Type: cell-based
Procedure, shortened: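 Selectivity ratio calculated as 5-HT3A IC50 (FLIPR Ca2+ antagonist assay) divided by α7 EC50 (FLIPR Ca2+ agonist assay).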

Q: For CN1C(Nc2nc3ccccc3s2)=NCC12CN1CCC2CC1 (stereo not drawn), which Ratio IC50/EC50 is on record?
A: 0.25

Q: For Clc1cnc(NC2=NCC3(CN4CCC3CC4)N2)nc1 (racemic), which Ratio IC50/EC50 is on record?
A: 2.1

Q: Which Ratio IC50/EC50 does the source give for Cc1ccc2nc(NC3=NCC4(CN5CCC4CC5)N3)oc2c1 (racemic) here?
A: 210 to 250
